Measured values from ChEMBL document CHEMBL4689842, “EUbOPEN Chemogenomics Library wave 1” (2021).

Test system: HEK-293T
Experiment: Multiplex assay against HEK293T;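 on Population Tubulin-Different-Phenotype (%): share of the cells with healthy nuclei that show this phenotype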
Type: toxicity, cell-based
Conditions: human
Summary of the method: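 Cells were classed with CellPathfinder machine-learning gating, first as Hoechst high-intensity objects or normal cells, then (normal cells) as healthy, pyknosed or fragmented nuclei, and finally (pyknosed cells) as mitotic or apoptotic. Staining of live cells at seeding used Hoechst33342, BioTracker Green Microtubule Cytoskeleton Dye, MitoTracker Red and Annexin V Alexa Fluor 680, with imaging on a CQ1 microscope at 37°C and 5% CO2 after compound addition. Tubulin, mitochondrial-mass and membrane-permeability phenotypes are per cents of healthy-nucleus cells.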

[1] = 12 h, 1 µM, compound concentration 1 uM, replicate 1
[2] = 12 h, 1 µM, compound concentration 1 uM, replicate 2
[3] = 12 h, 10 µM, compound concentration 10 uM, replicate 1
[4] = 12 h, 10 µM, compound concentration 10 uM, replicate 2
[5] = 24 h, 1 µM, compound concentration 1 uM, replicate 1
[6] = 24 h, 1 µM, compound concentration 1 uM, replicate 2
[7] = 24 h, 10 µM, compound concentration 10 uM, replicate 1
[8] = 24 h, 10 µM, compound concentration 10 uM, replicate 2
[9] = 48 h, 1 µM, compound concentration 1 uM, replicate 1
[10] = 48 h, 1 µM, compound concentration 1 uM, replicate 2
[11] = 48 h, 10 µM, compound concentration 10 uM, replicate 1
[12] = 48 h, 10 µM, compound concentration 10 uM, replicate 2

Cc1cc(C)cc(-c2cnc3cc(Cl)c(-c4cccc(O)c4)cc3c2OCCCN)c1
Population Apoptotic (%) [1]: 53% | Population Fragmented Nuclei (%) [1]: 11% | Population Healthy Nuclei (%) [1]: 40% | Population Hoechst High Intensity Objects (%) [1]: 10% | Population Membrane Permeable-Phenotype (%) [1]: 3% | Population Mitochondria Different-Phenotype (%) [1]: 95% | Population Mitotic Cells (%) [1]: 46% | Population Normal (%) [1]: 89% | Population Pyknosed Nuclei (%) [1]: 47% | Population Tubulin-Different-Phenotype (%) [1]: 92% | Total Cell Count [1]: 349 | Population Apoptotic (%) [2]: 31% | Population Fragmented Nuclei (%) [2]: 5% | Population Healthy Nuclei (%) [2]: 43% | Population Hoechst High Intensity Objects (%) [2]: 3% | Population Membrane Permeable-Phenotype (%) [2]: 6% | Population Mitochondria Different-Phenotype (%) [2]: 66% | Population Mitotic Cells (%) [2]: 68% | Population Normal (%) [2]: 96% | Population Pyknosed Nuclei (%) [2]: 50% | Population Tubulin-Different-Phenotype (%) [2]: 63% | Total Cell Count [2]: 251 | Population Apoptotic (%) [3]: 70% | Population Fragmented Nuclei (%) [3]: 23% | Population Healthy Nuclei (%) [3]: 1% | Population Hoechst High Intensity Objects (%) [3]: 13% | Population Membrane Permeable-Phenotype (%) [3]: 33% | Population Mitochondria Different-Phenotype (%) [3]: 33% | Population Mitotic Cells (%) [3]: 29% | Population Normal (%) [3]: 86% | Population Pyknosed Nuclei (%) [3]: 74% | Population Tubulin-Different-Phenotype (%) [3]: 66% | Total Cell Count [3]: 226 | Population Apoptotic (%) [4]: 90% | Population Fragmented Nuclei (%) [4]: 5% | Population Healthy Nuclei (%) [4]: 18% | Population Hoechst High Intensity Objects (%) [4]: 3% | Population Membrane Permeable-Phenotype (%) [4]: 0% | Population Mitochondria Different-Phenotype (%) [4]: 91% | Population Mitotic Cells (%) [4]: 9% | Population Normal (%) [4]: 96% | Population Pyknosed Nuclei (%) [4]: 76% | Population Tubulin-Different-Phenotype (%) [4]: 97% | Total Cell Count [4]: 192 | Population Apoptotic (%) [5]: 53% | Population Fragmented Nuclei (%) [5]: 15% | Population Healthy Nuclei (%) [5]: 26% | Population Hoechst High Intensity Objects (%) [5]: 12% | Population Membrane Permeable-Phenotype (%) [5]: 1% | Population Mitochondria Different-Phenotype (%) [5]: 98% | Population Mitotic Cells (%) [5]: 46% | Population Normal (%) [5]: 87% | Population Pyknosed Nuclei (%) [5]: 57% | Population Tubulin-Different-Phenotype (%) [5]: 90% | Total Cell Count [5]: 358 | Population Apoptotic (%) [6]: 39% | Population Fragmented Nuclei (%) [6]: 6% | Population Healthy Nuclei (%) [6]: 56% | Population Hoechst High Intensity Objects (%) [6]: 2% | Population Mitochondria Different-Phenotype (%) [6]: 81% | Population Mitotic Cells (%) [6]: 60% | Population Normal (%) [6]: 97% | Population Pyknosed Nuclei (%) [6]: 36% | Population Tubulin-Different-Phenotype (%) [6]: 79% | Total Cell Count [6]: 296 | Population Apoptotic (%) [7]: 77% | Population Fragmented Nuclei (%) [7]: 22% | Population Healthy Nuclei (%) [7]: 1% | Population Hoechst High Intensity Objects (%) [7]: 12% | Population Membrane Permeable-Phenotype (%) [7]: 0% | Population Mitochondria Different-Phenotype (%) [7]: 66% | Population Mitotic Cells (%) [7]: 22% | Population Normal (%) [7]: 87% | Population Pyknosed Nuclei (%) [7]: 76% | Population Tubulin-Different-Phenotype (%) [7]: 66% | Total Cell Count [7]: 232 | Population Apoptotic (%) [8]: 94% | Population Fragmented Nuclei (%) [8]: 6% | Population Healthy Nuclei (%) [8]: 9% | Population Hoechst High Intensity Objects (%) [8]: 8% | Population Membrane Permeable-Phenotype (%) [8]: 6% | Population Mitochondria Different-Phenotype (%) [8]: 75% | Population Mitotic Cells (%) [8]: 5% | Population Normal (%) [8]: 91% | Population Pyknosed Nuclei (%) [8]: 83% | Population Tubulin-Different-Phenotype (%) [8]: 75% | Total Cell Count [8]: 183 | Population Apoptotic (%) [9]: 51% | Population Fragmented Nuclei (%) [9]: 17% | Population Healthy Nuclei (%) [9]: 13% | Population Hoechst High Intensity Objects (%) [9]: 18% | Population Membrane Permeable-Phenotype (%) [9]: 0% | Population Mitochondria Different-Phenotype (%) [9]: 87% | Population Mitotic Cells (%) [9]: 48% | Population Normal (%) [9]: 81% | Population Pyknosed Nuclei (%) [9]: 68% | Population Tubulin-Different-Phenotype (%) [9]: 75% | Total Cell Count [9]: 352 | Population Apoptotic (%) [10]: 33% | Population Fragmented Nuclei (%) [10]: 5% | Population Healthy Nuclei (%) [10]: 75% | Population Hoechst High Intensity Objects (%) [10]: 6% | Population Membrane Permeable-Phenotype (%) [10]: 3% | Population Mitochondria Different-Phenotype (%) [10]: 55% | Population Mitotic Cells (%) [10]: 66% | Population Normal (%) [10]: 93% | Population Pyknosed Nuclei (%) [10]: 19% | Population Tubulin-Different-Phenotype (%) [10]: 69% | Total Cell Count [10]: 406 | Population Apoptotic (%) [11]: 80% | Population Fragmented Nuclei (%) [11]: 27% | Population Healthy Nuclei (%) [11]: 1% | Population Hoechst High Intensity Objects (%) [11]: 16% | Population Membrane Permeable-Phenotype (%) [11]: 0% | Population Mitochondria Different-Phenotype (%) [11]: 50% | Population Mitotic Cells (%) [11]: 19% | Population Normal (%) [11]: 83% | Population Pyknosed Nuclei (%) [11]: 71% | Population Tubulin-Different-Phenotype (%) [11]: 50% | Total Cell Count [11]: 238 | Population Apoptotic (%) [12]: 96% | Population Fragmented Nuclei (%) [12]: 15% | Population Healthy Nuclei (%) [12]: 14% | Population Hoechst High Intensity Objects (%) [12]: 7% | Population Membrane Permeable-Phenotype (%) [12]: 12% | Population Mitochondria Different-Phenotype (%) [12]: 79% | Population Mitotic Cells (%) [12]: 3% | Population Normal (%) [12]: 92% | Population Pyknosed Nuclei (%) [12]: 70% | Population Tubulin-Different-Phenotype (%) [12]: 83% | Total Cell Count [12]: 179
